Results as given in ChEMBL document CHEMBL4007382 (Eur J Med Chem, 2017).

Assays:
[1] = biological target: T1, Cholinesterase (Homo sapiens, UniProt P06276); assay: Irreversible inhibition of human plasma BuChE assessed as second order carbamylation rate constant using S-butyrylthiocholine iodide as substrate preincubated up to 45 mins followed by substrate addition measured after 5 mins
Outline: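 Diluted human plasma BChE was preincubated for 1–45 min with inhibitor at 5×10^-9, 1×10^-8, 2.5×10^-8 and 5×10^-8 M. Residual Ellman activity with BTCh at pH 8 was normalised to a water control. kobs came from a one-phase exponential fit; k_I1 came from the slope of kobs versus concentration.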

[2] = system: Mus musculus; assay: Cardiotoxicity in Kunming mouse assessed as change in heart rate at 20 mg/kg, ip measured after 32 mins by electrocardiogram (reference value: -43.48 +/- 20.81); type: toxicity, organism-based; conditions: in vivo
[3] = system: Mus musculus; assay: Cardiotoxicity in Kunming mouse assessed as change in heart rate at 20 mg/kg, ip measured after 16 mins by electrocardiogram (reference value: -38.67 +/- 10.18); type: toxicity, organism-based; conditions: in vivo
[4] = biological target: T1, Cholinesterase; assay: Inhibition of human plasma BuChE using S-butyrylthiocholine iodide as substrate preincubated for 60 mins followed by substrate addition measured after 5 mins by Ellman's method
Outline: (§1)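 Source was plasma from heparinised blood of one healthy donor, centrifuged at 1000 × g for 20 min at 25°C, stored at -80°C and diluted 150X. Ellman assay at pH 8 and 37°C with 60 min preincubation and seven inhibitor concentrations in water, 5×10^-8 to 5×10^-10 M. Triplicates.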

[5] = system: Mus musculus; assay: Cardiotoxicity in Kunming mouse assessed as change in heart rate at 20 mg/kg, ip measured after 27 mins by electrocardiogram (reference value: -44.4 +/- 23.19); type: toxicity, organism-based; conditions: in vivo, 0.45 h
[6] = system: Mus musculus; assay: Cardiotoxicity in Kunming mouse assessed as change in heart rate at 20 mg/kg, ip measured after 3 mins by electrocardiogram (reference value: -14.4 +/- 19.94); type: toxicity, organism-based; conditions: in vivo, 0.05 h
[7] = system: Mus musculus; assay: Cardiotoxicity in Kunming mouse assessed as change in heart rate at 20 mg/kg, ip measured after 21 mins by electrocardiogram (reference value: -40.23 +/- 16.21); type: toxicity, organism-based; conditions: in vivo, 0.35 h
[8] = system: Mus musculus; assay: Cardiotoxicity in Kunming mouse assessed as change in heart rate at 20 mg/kg, ip measured after 33 mins by electrocardiogram (reference value: -39.12 +/- 24.73); type: toxicity, organism-based; conditions: in vivo, 0.55 h
[9] = system: Mus musculus; assay: Cardiotoxicity in Kunming mouse assessed as change in heart rate at 20 mg/kg, ip measured after 25 mins by electrocardiogram (reference value: -43.17 +/- 15.26); type: toxicity, organism-based; conditions: in vivo
[10] = system: Mus musculus; assay: Cardiotoxicity in Kunming mouse assessed as change in heart rate at 20 mg/kg, ip measured after 7 mins by electrocardiogram (reference value: -25.9 +/- 22.08); type: toxicity, organism-based; conditions: in vivo
[11] = system: Mus musculus; assay: Cardiotoxicity in Kunming mouse assessed as change in heart rate at 20 mg/kg, ip measured after 24 mins by electrocardiogram (reference value: -44.48 +/- 12.38); type: toxicity, organism-based; conditions: in vivo, 0.4 h
[12] = system: Mus musculus; assay: Cardiotoxicity in Kunming mouse assessed as change in heart rate at 20 mg/kg, ip measured after 18 mins by electrocardiogram (reference value: -37.61 +/- 15); type: toxicity, organism-based; conditions: in vivo, 0.3 h
[13] = biological target: T1, Cholinesterase; assay: Inhibition of human blood BuChE using butyrylthiocholine as substrate; outline: as §1
[14] = biological target: Acetylcholinesterase (Homo sapiens, UniProt P22303); assay: Inhibition of human blood AChE using acetylthiocholine as substrate
Chain of Acetylcholinesterase (P22303 whole entry): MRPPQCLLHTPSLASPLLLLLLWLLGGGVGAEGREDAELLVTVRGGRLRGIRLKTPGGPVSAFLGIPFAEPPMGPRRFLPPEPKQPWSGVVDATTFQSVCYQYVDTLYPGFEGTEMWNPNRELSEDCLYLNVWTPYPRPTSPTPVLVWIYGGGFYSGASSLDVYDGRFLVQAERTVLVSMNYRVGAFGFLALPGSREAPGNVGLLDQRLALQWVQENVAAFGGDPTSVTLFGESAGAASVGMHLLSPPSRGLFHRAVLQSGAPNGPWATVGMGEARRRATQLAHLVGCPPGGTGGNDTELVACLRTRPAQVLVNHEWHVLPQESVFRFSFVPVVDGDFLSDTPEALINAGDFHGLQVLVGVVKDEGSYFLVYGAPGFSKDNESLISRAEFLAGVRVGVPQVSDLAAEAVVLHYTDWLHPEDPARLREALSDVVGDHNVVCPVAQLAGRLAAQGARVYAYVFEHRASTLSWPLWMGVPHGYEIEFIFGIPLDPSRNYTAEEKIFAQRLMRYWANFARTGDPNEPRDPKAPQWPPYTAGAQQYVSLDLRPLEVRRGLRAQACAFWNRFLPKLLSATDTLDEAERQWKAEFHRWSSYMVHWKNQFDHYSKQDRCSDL

T1 sequence (P06276 whole entry): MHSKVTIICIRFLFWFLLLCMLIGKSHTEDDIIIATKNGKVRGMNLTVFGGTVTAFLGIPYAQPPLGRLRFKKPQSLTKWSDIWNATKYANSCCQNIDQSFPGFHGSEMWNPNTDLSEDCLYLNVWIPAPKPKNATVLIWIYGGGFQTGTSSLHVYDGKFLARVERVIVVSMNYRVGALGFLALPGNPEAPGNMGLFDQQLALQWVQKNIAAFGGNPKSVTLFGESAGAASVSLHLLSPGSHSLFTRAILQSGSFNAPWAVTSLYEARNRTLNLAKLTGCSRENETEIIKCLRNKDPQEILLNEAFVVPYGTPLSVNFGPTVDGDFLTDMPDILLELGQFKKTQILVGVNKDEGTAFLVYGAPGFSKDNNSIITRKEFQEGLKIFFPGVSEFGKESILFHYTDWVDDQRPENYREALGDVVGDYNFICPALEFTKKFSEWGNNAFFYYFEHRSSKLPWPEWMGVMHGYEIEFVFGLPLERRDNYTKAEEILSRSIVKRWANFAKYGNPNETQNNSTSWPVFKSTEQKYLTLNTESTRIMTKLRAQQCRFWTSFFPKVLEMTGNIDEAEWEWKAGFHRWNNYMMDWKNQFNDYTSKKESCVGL

SMILES	Ki [1] [×10⁵ /M/min]	Activity [2] [bpm]	Activity [3] [bpm]	IC50 [4] [nM]	Activity [5] [bpm]	Activity [6] [bpm]	Activity [7] [bpm]	Activity [8] [bpm]	Activity [9] [bpm]	Activity [10] [bpm]	Activity [11] [bpm]	Activity [12] [bpm]	IC50 [13] [nM]	IC50 [14] [nM]
CCC(C)(C)NCC(O)c1cc(OC(=O)N(C)C)cc(OC(=O)N(C)C)c1.Cl (stereo not drawn)	60	-36.77	-42.02	7.28	-32.47	-22.65	-41.83	-39.88	-44.42	-33.53	-42.92	-38.45		
CCN(C)C(=O)Oc1cc(OC(=O)N(C)CC)cc(C(O)CNC(C)(C)CC)c1.Cl (stereo not drawn)	73.3	-1.37	3.92	7.12	-4.43	0.93	0.05	-2.93	-0.22	-3.03	3.13	5.47		
CN(C)C(=O)Oc1cc(OC(=O)N(C)C)cc(C(O)CNC(C)(C)C)c1 (stereo not drawn) [BAMBUTEROL]	77.7	-2.09	57.32	4.29	-1.54	2.1	32.75	4.05	30.43	16.59	29.39	32.35	3	30000
